According to ChEMBL document CHEMBL1800056, “Discovery of 2-(6-{[(6-fluoroquinolin-2-yl)methyl]amino}bicyclo[3.1.0]hex-3-yl)-N-hydroxypyrimidine-5-carboxamide (CHR-3996), a class I selective orally active histone deacetylase inhibitor” (J Med Chem, 2010):
≈ marks a conversion by molar mass, not a printed value.

Tests used:
[1] = AUC (0 to t) in spleen of CD1 mouse at 3 mg/kg, po; assay type: ADME, organism-based; parameters: dose 3 mg/kg, route oral
How it was run: (§1)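 Oral cassette PK in CD1 mice: four compounds per cassette, each at 3 mg/kg po. AUC0-t (ng h/mL) measured in plasma and spleen; spleen/plasma AUC ratio reported.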

[2] = AUC (0 to t) in plasma of CD1 mouse at 3 mg/kg, po; assay type: ADME, organism-based; parameters: dose 3 mg/kg, route oral; how it was run: as §1
Histone deacetylase = assay: Inhibition of HDAC in human HeLa cells nuclear extract using fluor de Lys as substrate preincubated for 5 mins by fluorometric analysis; assay type: cell-based
Spleen = assay: Ratio of AUC (0 to t) in spleen to plasma of CD1 mouse at 3 mg/kg, po; details: in vivo
HCT-116 [3] = assay: Antiproliferative activity against human HCT116 cells after 72 hrs by WST-1 assay; assay type: functional
How it was run: (§2)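 Cells seeded at (1-5) × 10³/well in serum-containing medium for 24 h at 37 °C, 5% CO₂. Inhibitor added at 0.6-10000 nM for 72 h, with WST-1 pulse over the final 4 h. Formazan read at 450 nm (reference 650 nm). Expressed as % inhibition of vehicle response; GI50 is the concentration inhibiting 50% of vehicle response; n = 6 replicates.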

[4] = Ratio of GI50 for human HCT116 cells to IC50 for HDAC in human HeLa cell nuclear extracts
How it was run: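 Cell/enzyme ratio = HCT116 GI50 divided by HDAC IC50. Enzyme: HeLa nuclear extract (10 μg protein), 5 min preincubation, then Fluor de Lys substrate 62.5 μM, 15 min at room temperature. Stopped with developer containing trichostatin A; fluorescence ex 355/em 455 nm; eight concentrations in duplicate. Cells: HCT116, 72 h exposure (0.6-10000 nM), WST-1 read at 450 nm, n = 6.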

[5] = Clearance in mouse liver microsomes assessed as compound remaining after 30 mins; assay type: ADME, Microsome; details: read-out: Activity
[6] = Aqueous solubility of the compound in PBS at pH 5.5; assay type: physicochemical
[7] = Aqueous solubility of the compound in PBS at pH 7.4; assay type: physicochemical
Cytochrome P450 2D6 = Cytochrome P450 2D6 (Homo sapiens, UniProt P10635); assay: Inhibition of CYP2D6; assay type: ADME
Sequence of Cytochrome P450 2D6 (P10635 whole entry): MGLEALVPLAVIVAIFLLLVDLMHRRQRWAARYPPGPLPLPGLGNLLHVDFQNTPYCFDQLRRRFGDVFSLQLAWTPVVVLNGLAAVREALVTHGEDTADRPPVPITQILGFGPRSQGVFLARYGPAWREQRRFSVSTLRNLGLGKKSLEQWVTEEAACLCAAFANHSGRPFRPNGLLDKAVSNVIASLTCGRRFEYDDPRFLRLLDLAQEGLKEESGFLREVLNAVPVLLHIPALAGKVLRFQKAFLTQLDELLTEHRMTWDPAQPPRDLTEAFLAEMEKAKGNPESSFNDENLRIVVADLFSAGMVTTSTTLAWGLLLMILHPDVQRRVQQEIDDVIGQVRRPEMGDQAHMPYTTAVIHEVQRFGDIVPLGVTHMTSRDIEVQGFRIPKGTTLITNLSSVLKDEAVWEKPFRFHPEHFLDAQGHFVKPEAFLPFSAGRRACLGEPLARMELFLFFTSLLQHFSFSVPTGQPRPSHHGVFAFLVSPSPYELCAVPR

[8] = Clearance in human liver microsomes assessed as compound remaining after 30 mins; assay type: ADME, Microsome; details: read-out: Activity
Cytochrome P450 2C19 = Cytochrome P450 2C19 (Homo sapiens, UniProt P33261); assay: Inhibition of CYP2C19; assay type: ADME
Sequence of Cytochrome P450 2C19 (P33261 whole entry): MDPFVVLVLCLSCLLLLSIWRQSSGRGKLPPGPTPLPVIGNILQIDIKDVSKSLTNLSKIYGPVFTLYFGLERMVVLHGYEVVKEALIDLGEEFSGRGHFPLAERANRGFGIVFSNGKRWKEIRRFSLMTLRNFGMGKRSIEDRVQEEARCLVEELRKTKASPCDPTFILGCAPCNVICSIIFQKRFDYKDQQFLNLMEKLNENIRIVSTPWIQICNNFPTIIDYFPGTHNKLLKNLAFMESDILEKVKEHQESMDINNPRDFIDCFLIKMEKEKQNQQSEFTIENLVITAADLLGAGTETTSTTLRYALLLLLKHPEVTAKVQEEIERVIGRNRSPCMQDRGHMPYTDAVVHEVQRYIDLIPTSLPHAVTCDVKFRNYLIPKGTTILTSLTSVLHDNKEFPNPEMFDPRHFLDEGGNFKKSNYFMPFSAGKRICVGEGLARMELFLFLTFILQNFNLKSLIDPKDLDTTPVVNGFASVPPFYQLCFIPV

Cytochrome P450 3A4 = Cytochrome P450 3A4 (Homo sapiens, UniProt P08684); assay: Inhibition of CYP3A4; assay type: ADME
Sequence of Cytochrome P450 3A4 (P08684 whole entry): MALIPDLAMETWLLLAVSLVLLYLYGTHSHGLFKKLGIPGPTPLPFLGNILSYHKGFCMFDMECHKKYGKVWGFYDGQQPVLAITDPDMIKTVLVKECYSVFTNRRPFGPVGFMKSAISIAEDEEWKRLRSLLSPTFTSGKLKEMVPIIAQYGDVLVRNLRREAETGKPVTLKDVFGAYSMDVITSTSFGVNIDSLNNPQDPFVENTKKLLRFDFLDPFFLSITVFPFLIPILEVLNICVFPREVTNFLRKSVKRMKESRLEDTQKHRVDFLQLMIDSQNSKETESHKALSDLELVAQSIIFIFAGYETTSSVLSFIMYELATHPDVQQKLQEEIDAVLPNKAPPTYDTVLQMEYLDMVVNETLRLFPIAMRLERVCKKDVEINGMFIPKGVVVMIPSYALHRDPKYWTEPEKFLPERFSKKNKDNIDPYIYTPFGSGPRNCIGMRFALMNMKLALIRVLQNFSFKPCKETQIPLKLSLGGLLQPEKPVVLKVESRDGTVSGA

HCT-116 [9] = assay: Cell cycle arrest in human HCT116 cells assessed as accumulation at sub-G1 phase at 300 nM after 15 hrs by propidium iodide staining based flow cytometric analysis; assay type: functional
HepG2 = assay: Antiproliferative activity against human HepG2 cells after 72 hrs by WST-1 assay; assay type: functional; how it was run: as §2
MOLT-4 = assay: Antiproliferative activity against human MOLT4 cells after 72 hrs by WST-1 assay; assay type: functional; how it was run: as §2
A2780 = assay: Antiproliferative activity against human A2780 cells after 72 hrs by WST-1 assay; assay type: functional; how it was run: as §2
U-937 = assay: Antiproliferative activity against human U937 cells after 72 hrs by WST-1 assay; assay type: functional; how it was run: as §2
LoVo = assay: Antiproliferative activity against human LoVo cells after 72 hrs by WST-1 assay; assay type: functional; how it was run: as §2
HCT-116 [10] = assay: Cell cycle arrest in human HCT116 cells assessed as accumulation at G1 phase at 300 nM after 15 hrs by propidium iodide staining based flow cytometric analysis; assay type: functional
A549 = assay: Antiproliferative activity against human A549 cells after 72 hrs by WST-1 assay; assay type: functional; how it was run: as §2
HCT-116 [11] = assay: Cell cycle arrest in human HCT116 cells assessed as accumulation at S phase at 300 nM after 15 hrs by propidium iodide staining based flow cytometric analysis; assay type: functional
COR-L23 [12] = assay: Antiproliferative activity against human COR-L23 cells after 72 hrs by WST-1 assay; assay type: functional; how it was run: as §2
MIA PaCa-2 = assay: Antiproliferative activity against human MIAPaCa2 cells after 72 hrs by WST-1 assay; assay type: functional; how it was run: as §2
MG-63 = assay: Antiproliferative activity against human MG63 cells after 72 hrs by WST-1 assay; assay type: functional; how it was run: as §2
HCT-116 [13] = assay: Cell cycle arrest in human HCT116 cells assessed as accumulation at G2/M phase at 300 nM after 15 hrs by propidium iodide staining based flow cytometric analysis; assay type: functional
[14] = Antiproliferative activity against human […] cells after 72 hrs by WST-1 assay; assay type: functional; how it was run: as §2
COR-L23 [15] = assay: Antiproliferative activity against doxorubicin-resistant human COR-L23 cells after 72 hrs by WST-1 assay; assay type: functional; how it was run: as §2

Row | IC50 (Histone deacetylase) [nM] | GI50 (HCT-116 [3]; Homo sapiens, HCT-116, 72 h) [nM] | Compound | Ratio [4] | also measured
1 | 9 |  | O=C(NO)c1cnc(N2C[C@@H]3[C@H](C2)[C@H]3NCc2ccc3ccccc3n2)nc1 |  | AUC(0-t) [1]: 294 ng·h/mL; AUC(0-t) [2]: 42 ng·h/mL; Ratio (Spleen): 7
2 | 44 | 160 | O=C(NO)c1cnc(N2C[C@@H]3[C@H](C2)[C@H]3NCC2CCCCC2)nc1 | 4 | 
3 | 27 | 380 | O=C(NO)c1cnc(N2C[C@@H]3[C@H](C2)[C@H]3NCc2ccc(F)cc2)nc1 | 14 | 
4 | 14 | 250 | O=C(NO)c1cnc(N2C[C@@H]3[C@H](C2)[C@H]3NCc2ccc(Br)cc2)nc1 | 18 | 
5 | 15 | 120 | O=C(NO)c1cnc(N2C[C@@H]3[C@H](C2)[C@H]3NCc2ccc(OC(F)(F)F)cc2)nc1 | 8 | AUC(0-t) [1]: 251 ng·h/mL; AUC(0-t) [2]: 83 ng·h/mL; Ratio (Spleen): 3
6 | 10 | 120 | O=C(NO)c1cnc(N2C[C@@H]3[C@H](C2)[C@H]3NCc2ccccc2)nc1 | 12 | 
7 | 57 | 5100 | O=C(NO)c1cnc(N2C[C@@H]3[C@H](C2)[C@H]3NC(=O)c2ccccc2)nc1 | 89 | 
8 | 12.4 | 160 | O=C(NO)c1cnc(N2C[C@@H]3[C@H](C2)[C@H]3NCc2ccc3ccccc3c2)nc1 | 13 | remaining at 0.5 h [5]: 100%; solubility [6]: 208 µg/mL (≈ 554 µM); solubility [7]: 12 µg/mL (≈ 32 µM); IC50 (Cytochrome P450 2D6): > 50000 nM; remaining at 0.5 h [8]: 40%; AUC(0-t) [1]: 145 ng·h/mL; AUC(0-t) [2]: 50 ng·h/mL; IC50 (Cytochrome P450 2C19): > 50000 nM; Ratio (Spleen): 2.9; IC50 (Cytochrome P450 3A4): > 50000 nM
9 | 32 | 370 | O=C(NO)c1cnc(N2CC3C(CNCc4ccc5ccccc5c4)C3C2)nc1 (centres undefined) | 12 | 
10 | 34 | 280 | O=C(NO)c1cnc(N2C[C@@H]3[C@H](C2)[C@H]3NCCc2ccccc2)nc1 | 8 | 
11 | 40 | 3600 | O=C(NO)c1cnc(N2C[C@@H]3[C@H](C2)[C@H]3NC(=O)c2cccs2)nc1 | 90 | 
12 | 16 | 200 | O=C(NO)c1cnc(N2C[C@@H]3[C@H](C2)[C@H]3NCc2cc(F)cc(F)c2)nc1 | 13 | 
13 | 30 | 270 | N#Cc1ccc(CN[C@H]2[C@@H]3CN(c4ncc(C(=O)NO)cn4)C[C@@H]32)cc1 | 9 | 
14 | 20 | 190 | COc1ccc(CN[C@H]2[C@@H]3CN(c4ncc(C(=O)NO)cn4)C[C@@H]32)cc1 | 9.5 | 
15 | 13 | 410 | O=C(NO)c1cnc(N2C[C@@H]3[C@H](C2)[C@H]3NC(=O)c2ccc3ccccc3c2)nc1 | 32 | 
16 | 16 | 200 | O=C(NO)c1cnc(N2C[C@@H]3[C@H](C2)[C@H]3NCc2cc(C(F)(F)F)cc(C(F)(F)F)c2)nc1 | 12.5 | 
17 | 27 | > 10000 | O=C(NO)c1cnc(N2C[C@@H]3[C@H](C2)[C@H]3NS(=O)(=O)c2cccs2)nc1 | >370 | 
18 | 23 | 1000 | CN([C@H]1[C@@H]2CN(c3ncc(C(=O)NO)cn3)C[C@@H]21)S(=O)(=O)c1ccc2ccccc2c1 | 44 | 
19 | 22 | 410 | CCCCc1ccc(CN[C@H]2[C@@H]3CN(c4ncc(C(=O)NO)cn4)C[C@@H]32)cc1 | 18 | 
20 | 34 | 700 | O=C(NO)c1cnc(N2C[C@@H]3[C@H](C2)[C@H]3NCc2ccc(C(F)(F)F)cc2)nc1 | 21 | 
21 | 16 | 120 | O=C(NO)c1cnc(N2C[C@@H]3[C@H](C2)[C@H]3NCc2ccc(Oc3ccccc3)cc2)nc1 | 7.5 | AUC(0-t) [1]: 219 ng·h/mL; AUC(0-t) [2]: 52 ng·h/mL; Ratio (Spleen): 4.2
22 | 14 | 56 | O=C(NO)c1cnc(N2C[C@@H]3[C@H](C2)[C@H]3NCc2ccc(-c3ccccc3)cc2)nc1 | 4 | 
23 |  |  | O=C(CCCCCCC(=O)Nc1ccccc1)NO [VORINOSTAT] |  | Activity (HCT-116 [9]): 19%; GI50 (HepG2): 4600 nM; GI50 (MOLT-4): 670 nM; GI50 (A2780): 3150 nM; GI50 (U-937): 450 nM; GI50 (LoVo): 1700 nM; Activity (HCT-116 [10]): 35%; GI50 (A549): 5700 nM; Activity (HCT-116 [11]): 14%; GI50 (COR-L23 [12]): 1100 nM; GI50 (HCT-116 [3]): 740 nM; GI50 (MIA PaCa-2): 3500 nM; GI50 (MG-63): > 10000 nM; Activity (HCT-116 [13]): 32%; GI50 [14]: 2100 nM; GI50 (COR-L23 [15]): 3300 nM
24 | 6.5 | 440 | O=C(NO)c1cnc(N2C[C@@H]3[C@H](C2)[C@H]3NS(=O)(=O)c2ccc3ccccc3c2)nc1 | 73 | remaining at 0.5 h [5]: 66%; solubility [6]: 74 µg/mL (≈ 174 µM); solubility [7]: 34 µg/mL (≈ 79.9 µM); IC50 (Cytochrome P450 2D6): 10000 nM; remaining at 0.5 h [8]: 43%; IC50 (Cytochrome P450 2C19): 10000 nM; IC50 (Cytochrome P450 3A4): 10000 nM
